# Bioassay records: PubChem, several laboratories
# Compounds with a hit are over-represented: about 3.6% of the library has one in this group of screens.
# Yeast growth inh – chemicals that inhibit yeast BB579 growth in restrictive medium (lifespan-shortening candidates). S. cerevisiae BB579 growth, OD615, 48 h. inhibition, % at 10 µM. 0.51% of 140,000 active. AID 804;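 active = inhibition above a set limit, 3 SD over the mean compound inhibition, cut at about 44% in these data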
#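 test system = yeast BB579 (DeaD) | buffer or medium = restrictive CSMM-D medium | doses = single compound dose of 10 µM, 0.25% DMSO final | times = 4 h preincubation and 48 h exposure at 30 °C | technique = culture absorbance at 615 nm | benchmarks = amphotericin B 10 µg/mL, positive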
# RAM network inh – inhibitors of the yeast RAM network; S. cerevisiae dse1pr::URA3 reporter, 5-FOA growth OD615, 2 d; analog-sensitive cbk1-as2 kinase mutant strain; 1.8% of 190,000 active; AID 868; inhibition, % at 50 µM;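 active = inhibition above a set limit, 3 SD over mean compound inhibition, cut at about 8.4% in these data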;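 note: 0% = DMSO-only wells with no growth and 100% = 10 µM 1-NA-PP1 full growth; inhibition rescues growth on 5-FOA so higher OD means more RAM inhibition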
# Measles CPE – protection of cells from measles virus. Measles virus-infected cells, CPE protection, absorbance. protection (pct of control), % at 4 µM. 1.5% of 140,000 active. AID 841; in the data active = protection mostly above about 24%, no sharp cut-off; inactive = mostly below about 26%
# Phagocyt inh – macrophage phagocytosis inhibition | inhibition, % at 5 µM | J774A.1 macrophage IgG-bead phagocytosis, imaging | 0.07% of 110,000 active | AID 1029;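 active = inhibition above the mean of the plate negative controls plus 5 SD, cut at about 13% in these data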;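 note: phagocytic index as fraction of beads internalized from green versus red external bead signal; plate controls were DMSO negative control for no effect and cytochalasin-D positive control for full effect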
# Yeast life ext – extends the lifespan of yeast. S. cerevisiae growth with nicotinamide, OD615; deaD strain in restrictive glucose medium. inhibition of the nicotinamide effect, % at 10 µM. 0.68% of 130,000 active. AID 775;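 active = inhibition above a set limit, placed 3 SD over the median of all compounds, cut at about 26% in these data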;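 note: 0% = nicotinamide-treated wells and 100% = cells grown without nicotinamide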
#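 Test system: DeaD-strain S. cerevisiae / Buffer or medium: restrictive glucose medium / Also added: nicotinamide 1.5 mM / Doses: one concentration, 10 µM, DMSO 0.25% / Schedule: 48 h at 30 °C / Signal: OD615 measurement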
# RAM 5-FOA – RAM network inhibitors in efflux-deficient yeast; shares compounds with RAM network inh; S. cerevisiae efflux-deficient reporter strain, 5-FOA growth OD615, 2 days; max inhibition, %; 1,200 tested, under 10 active; AID 1305; call rule not given here;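 note: plate controls were vehicle for no effect and reference inhibitor for full effect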
# The depositor's hits bear a star; . = no result given.
SMILES,Yeast growth inh,RAM network inh,Measles CPE,Phagocyt inh,Yeast life ext,RAM 5-FOA
COc1ccc(C(=O)COC(=O)C(CCSC)NS(=O)(=O)c2ccc(Cl)cc2)cc1 (stereo not given),-18,15*,10,-3,20,1
C/C(=N\NC(=O)c1sccc1-n1cccc1)c1cccs1,.,2,.,.,.,.
O=c1c(/C=N/O)coc2ccc3ccccc3c12,10,23*,13,1,-12,1
COc1ccc(-n2c(CCc3ccccc3)nnc2SCC(=O)c2ccccc2)cc1,-58,3,14,-10,12,.
O=C(/C=C/c1ccc(S(=O)(=O)N2CCOCC2)cc1)NCc1ccccc1,-2,1,16,-1,2,.
O=C(CSc1nnc(CNc2ccc(F)cc2)o1)c1ccccc1,.,2,.,.,.,.
CCCCCC(/C=N/Nc1ccc(S(=O)(=O)N2CCOCC2)cc1[N+](=O)[O-])=C\c1ccccc1,-48,6,23,-1,-1,.
C=CCSc1nc2ccccc2c2nc(-c3ccccc3)nn12,-10,13*,26,4,-7,2
CN(C)c1ccc(N=Nc2ccccc2C(=O)OCC(=O)Nc2ccccc2C(F)(F)F)cc1,-24,20*,4,-3,29*,5
c1ccc(CSc2nnc(Cc3ccccc3)o2)cc1,.,1,.,.,.,.
O=C(NCc1ccco1)C1(c2ccc(Br)cc2)CCCC1,2,1,5,-1,7,.
Cc1cc2c(c(SCC#N)n1)C(=O)OC2,.,1,.,.,.,.
CCCCOC(=O)c1ccc(NC(=O)/C=C/c2cccs2)cc1,-19,15*,11,-2,1,6
CCOC(=O)c1c(NC(=O)CN2CCCc3ccccc32)sc(C)c1CC,-27,15*,5,-5,0,4
O=C(COC(=O)c1ccc2c(=O)n3c(nc2c1)CCC3)Nc1ccc(OC(F)F)cc1,.,13*,.,.,.,2
O=C(/C(=N\O)n1cncn1)c1ccc(Cl)cc1Cl,.,1,.,.,.,.
C=CCSC1=N/C(=C/c2ccsc2)C(=O)N1c1ccccc1,-51,14*,6,-12,0,2
O=C(/C(=N/N=C/c1ccc(O)c(O)c1)c1ccccc1)c1ccccc1,-21,-1,46,-12,-10,.
C=CCOc1c(Br)cc(CNc2ccc(NC(=O)C(C)C)c(OC)c2)cc1OCC,-71,12*,6,-6,7,2
CCCSc1nc(SCC(=O)NCc2ccccc2)c2c3c(sc2n1)COC(C)(CC)C3 (stereo not given),-8,12*,26,.,-11,2
COc1cccc(CSc2nc3cc4c(cc3cc2C)OCCO4)c1,-35,18*,15,-10,-3,3
COc1ccccc1-c1cc(C(F)(F)F)nc(N2CCN(c3ccccc3)CC2)n1,-51,13*,8,.,-10,4
O=C(OCc1ccccc1F)c1ccc2c(c1)-c1ccccc1C2=O,-21,13*,12,-1,-10,3
O=C(Nc1ccc(Cl)c(Cl)c1)c1ccc(Cn2cc(Cl)cn2)cc1,-14,13*,5,-7,-4,2
COc1ccc(CCn2c(-c3ccc(Cl)cc3)n[nH]c2=S)cc1OC,.,0,.,.,.,.
SMILES,Yeast growth inh,RAM network inh,Measles CPE,Phagocyt inh,Yeast life ext,RAM 5-FOA
CCN(CC(=O)NC(C)(C)C)C(=O)C(c1ccccc1)c1ccccc1,.,1,.,.,.,.
O=C(O)c1cccc(CSc2nnc(-c3ccco3)o2)c1,-32,2,21,-2,6,.
CC(=O)N1N=C(c2ccccc2)OC12CCCC2,.,0,.,.,.,.
CCCCOc1ccc(S(=O)(=O)Nc2cc(OC)ccc2OC)cc1,-34,11*,10,0,-1,2
CC(C)Oc1ccccc1OCCCCn1cnc2ccccc2c1=O,.,14*,.,.,.,2
O=C(OCc1nnc(-c2ccccc2)o1)C12CC3CC(CC(Br)(C3)C1)C2,.,21*,.,.,.,2
O=C(CC(Nc1ccccc1Cl)C(=O)OCC(=O)c1cccs1)c1ccccc1 (stereo not given),-35,19*,6,0,-3,2
COc1ccc2c(CC(=O)OCC(=O)Nc3cc(C)c(C)cc3[N+](=O)[O-])coc2c1,-38,12*,2,-3,2,2
CCCCN1C(=O)/C(=C/C=C2\SCCN2C)SC1=S,.,13*,.,.,.,2
O=[N+]([O-])c1ccc(C2CCCC/C2=N/OCc2ccc(F)cc2)c([N+](=O)[O-])c1 (stereo not given),-43,13*,4,.,-3,1
ClC1(Cl)CC1Cn1cnc2ccccc21 (stereo not given),.,4,.,.,.,.
CCOC(=O)/C(=C/c1ccc(N2CCC(c3ccccc3)=N2)cc1)C(C)=O,-53,20*,6,-3,7,2
CCCOc1ccc(/C=C/C(=O)Nc2ccc([N+](=O)[O-])cc2)cc1,-34,13*,51*,-3,-3,3
O=C(/C=C/c1ccc2c(c1)OCO2)NCCSCc1c(Cl)cccc1Cl,-17,15*,6,-2,-9,2
CCCc1nc2sc3c(=O)n(N)cnc3c2c2c1CCCC2,-18,2,25,.,-2,.
C[C@@H](NC(=O)c1nc[nH]c1C(=O)N[C@@H](Cc1ccccc1)C(=O)OCc1ccccc1)c1ccccc1,.,8,.,.,.,.
NC(=O)c1ccsc1NC(=O)COC(=O)Cc1cccc2ccccc12,-23,4,14,-1,-15,.
O=C(CSc1nnc(-c2cccc(S(=O)(=O)N3CCCCC3)c2)o1)NCCC1=CCCCC1,-55,12*,34,0,-7,4
Cn1c(=O)c2c(nc(SCc3cc4c(cc3Cl)OCO4)n2C)n(C)c1=O,.,.,.,0,.,.
COc1cc(C(=O)OCC(=O)Nc2cc(C)on2)c([N+](=O)[O-])cc1OC,.,2,.,.,.,.
COc1cc2c(cc1OC)C(C1C(=O)CC(C)CC1=O)N(C(=O)CCl)CC2 (stereo not given),10,1,12,-7,-1,.
Cc1ccc(OCC(=O)N2CCCC(CCC(=O)N(C)CCc3ccccn3)C2)cc1 (stereo not given),.,2,.,.,.,.
COc1ccc(C(=O)CSc2nc(C(C)(C)C)nc3ccccc23)cc1,.,13*,.,.,.,2
Cn1c(=O)c(/C=C/c2ccc(F)cc2)nc2ccccc21,.,14*,.,.,.,5
COc1ccc(N)cc1-n1cnnn1,.,1,.,.,.,.
Cc1ccc(N(CC(=O)NCCc2ccc(F)cc2)S(=O)(=O)c2ccc(Cl)c([N+](=O)[O-])c2)c(C)c1,-12,8,18,-11,-1,.
CN(C(=S)Nc1ccc(Oc2ccccc2)cc1)c1ccc(O)cc1,-17,14*,8,1,-1,1
O=C(O)/C=C/C(=O)N(Cc1ccc2c(c1)OCO2)C1CC(=O)N(CCc2ccccc2)C1=O (stereo not given),.,0,.,.,.,.
